Reference: ChEMBL document CHEMBL3243989, “Antibacterial N-[omega, omega'-bis(alicyclic and aryl)-sec-alkyl]poly(methylene)triamine and -tetramine hydrochloride salts” (J Med Chem, 1979)
One block for each compound: values may come before it. Activity calls are given as the source filed them. The calls are words filed in the database; no cut-off is given here.

Columns and labels:
[1] = Metal chelate stability constant of the compound assessed as copper ion complex formation; assay type: physicochemical
[2] = system: Proteus vulgaris; test: Antibacterial activity against Proteus vulgaris MB838 assessed as growth inhibition at 200 ug/mL; assay type: functional, organism-based
[3] = system: Pseudomonas aeruginosa; test: Antibacterial activity against Pseudomonas aeruginosa MB418 assessed as growth inhibition; assay type: functional
Outline: (§1)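 MIC (µg/mL) by in vitro growth inhibition in an assay system at pH 7.4. Tetracycline was run routinely to check medium, incubation conditions and inoculum virility.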

[4] = system: Pseudomonas aeruginosa; test: Antibacterial activity against Pseudomonas aeruginosa MB2245 assessed as growth inhibition; assay type: functional; outline: as §1
[5] = system: Staphylococcus aureus; test: Antibacterial activity against Staphylococcus aureus MB108 assessed as growth inhibition; assay type: functional; outline: as §1
[6] = system: Staphylococcus aureus; test: Antibacterial activity against Staphylococcus aureus MB2865 assessed as growth inhibition; assay type: functional; outline: as §1
[7] = system: Bacillus subtilis; test: Antibacterial activity against Bacillus subtilis MB964 assessed as growth inhibition; assay type: functional; outline: as §1
[8] = system: Salmonella; test: Antibacterial activity against Salmonella schottmuelleri MB2837 assessed as growth inhibition; assay type: functional; outline: as §1
[9] = system: Escherichia coli; test: Antibacterial activity against Escherichia coli MB2884 assessed as growth inhibition; assay type: functional; outline: as §1
[10] = system: Klebsiella aerogenes; test: Antibacterial activity against Klebsiella aerogenes MB1503 assessed as growth inhibition; assay type: functional; outline: as §1
[11] = system: Bordetella bronchiseptica; test: Antibacterial activity against Bordetella bronchiseptica MB3551 assessed as growth inhibition; assay type: functional; outline: as §1
[12] = system: Bordetella bronchiseptica; test: Antibacterial activity against Bordetella bronchiseptica MB905 assessed as growth inhibition; assay type: functional; outline: as §1
[13] = system: Streptococcus pyogenes; test: Antibacterial activity against Streptococcus pyogenes assessed as growth inhibition at 2 to 8 ug/mL; assay type: functional, organism-based
[14] = system: Pasteurella multocida; test: Antibacterial activity against Pasteurella multocida MB7 assessed as growth inhibition at 2 to 8 ug/mL; assay type: functional, organism-based
[15] = system: Corynebacterium pseudodiphtheriticum; test: Antibacterial activity against Corynebacterium pseudodiphtheriticum assessed as growth inhibition at 2 to 8 ug/mL; assay type: functional, organism-based
[16] = Lipophilicity, log P of the compound; conditions: octanol/water
[17] = system: Corynebacterium pseudodiphtheriticum; test: Antibacterial activity against Corynebacterium pseudodiphtheriticum assessed as growth inhibition at 15 ug/mL; assay type: functional, organism-based

log K [1]: 23.9
Compound: NCCNCCCNCCN

Compound: CC1(C)C2CCC(C2)C1CCC(CCC1C2CCC(C2)C1(C)C)NCCNCCCNCCN.Cl (stereo not drawn)
growth inhibition (GI) [2]: inactive
MIC [3]: 30 µg/mL
MIC [4]: 15 µg/mL
MIC [5]: 6 µg/mL
MIC [6]: 6 µg/mL
MIC [7]: 6 µg/mL
MIC [8]: 6 µg/mL
MIC [9]: 8 µg/mL
MIC [10]: 10 µg/mL
MIC [11]: 6 µg/mL
MIC [12]: 8 µg/mL
growth inhibition (GI) [13]: Active
growth inhibition (GI) [14]: Active
growth inhibition (GI) [15]: inactive

Compound: CC(C)(C)c1ccc(CCC(CCc2ccc(C(C)(C)C)cc2)NCCCNCCCN)cc1.Cl
growth inhibition (GI) [2]: inactive
MIC [3]: 8 µg/mL
MIC [4]: 15 µg/mL
MIC [5]: 6 µg/mL
MIC [6]: 15 µg/mL
MIC [7]: 2 µg/mL
MIC [8]: 4 µg/mL
MIC [9]: 6 µg/mL
MIC [10]: 15 µg/mL
MIC [11]: 4 µg/mL
MIC [12]: 4 µg/mL
growth inhibition (GI) [13]: Active
growth inhibition (GI) [14]: Active
growth inhibition (GI) [15]: inactive

Compound: Cl.NCCCNCCCNC(CCC1CCCC1)CCC1CCCC1
growth inhibition (GI) [2]: inactive
MIC [3]: 60 µg/mL
MIC [4]: 30 µg/mL
MIC [5]: 20 µg/mL
MIC [6]: 15 µg/mL
MIC [7]: 6 µg/mL
MIC [8]: 8 µg/mL
MIC [9]: 30 µg/mL
MIC [10]: 15 µg/mL
MIC [11]: 4 µg/mL
MIC [12]: 4 µg/mL
growth inhibition (GI) [13]: Active
growth inhibition (GI) [14]: Active
growth inhibition (GI) [15]: inactive

Compound: CC(C)C1CCC(CCC(CCC2CCC(C(C)C)CC2)NCCCNCCCN)CC1.Cl (stereo not drawn)
growth inhibition (GI) [2]: inactive
MIC [3]: 60 µg/mL
MIC [4]: 60 µg/mL
MIC [5]: 20 µg/mL
MIC [6]: 40 µg/mL
MIC [7]: 6 µg/mL
MIC [8]: 20 µg/mL
MIC [9]: 50 µg/mL
MIC [10]: 50 µg/mL
MIC [11]: 10 µg/mL
MIC [12]: 10 µg/mL
growth inhibition (GI) [13]: Active
growth inhibition (GI) [14]: Active
growth inhibition (GI) [15]: inactive

Compound: Cl.NCCNCCNCCNC(CCCC1CCCCC1)CCCC1CCCCC1
growth inhibition (GI) [2]: inactive
MIC [3]: 30 µg/mL
MIC [4]: 30 µg/mL
MIC [5]: 6 µg/mL
MIC [6]: 15 µg/mL
MIC [7]: 4 µg/mL
MIC [8]: 6 µg/mL
MIC [9]: 10 µg/mL
MIC [10]: 6 µg/mL
MIC [11]: 4 µg/mL
MIC [12]: 6 µg/mL
growth inhibition (GI) [13]: Active
growth inhibition (GI) [14]: Active
growth inhibition (GI) [15]: inactive

Compound: NCCCNCCCN [NORSPERMIDINE]
log K [1]: 14.2

Compound: Cl.NCCCNCCCNC(CCc1ccc2ccccc2c1)CCc1ccc2ccccc2c1
growth inhibition (GI) [2]: inactive
MIC [3]: 40 µg/mL
MIC [4]: 100 µg/mL
MIC [5]: 6 µg/mL
MIC [6]: 8 µg/mL
MIC [7]: 8 µg/mL
MIC [8]: 8 µg/mL
MIC [9]: 15 µg/mL
MIC [10]: 20 µg/mL
MIC [11]: 4 µg/mL
MIC [12]: 4 µg/mL
growth inhibition (GI) [13]: Active
growth inhibition (GI) [14]: Active
growth inhibition (GI) [15]: inactive

Compound: Cc1ccc(CCC(CCc2ccc(C)cc2)NCCCNCCCN)cc1.Cl
growth inhibition (GI) [2]: inactive
MIC [3]: 60 µg/mL
MIC [4]: 40 µg/mL
MIC [5]: 30 µg/mL
MIC [6]: 50 µg/mL
MIC [7]: 4 µg/mL
MIC [8]: 10 µg/mL
MIC [9]: 50 µg/mL
MIC [10]: 15 µg/mL
MIC [11]: 6 µg/mL
MIC [12]: 4 µg/mL
growth inhibition (GI) [13]: Active
growth inhibition (GI) [14]: Active
growth inhibition (GI) [15]: inactive

Compound: CN(CCCNCCCN)C(CCC1CCCCC1)CCC1CCCCC1.Cl
growth inhibition (GI) [2]: inactive
MIC [3]: 8 µg/mL
MIC [4]: 20 µg/mL
MIC [5]: 10 µg/mL
MIC [6]: 30 µg/mL
MIC [7]: 4 µg/mL
MIC [8]: 1 µg/mL
MIC [9]: 8 µg/mL
MIC [10]: 4 µg/mL
MIC [11]: 4 µg/mL
MIC [12]: 6 µg/mL
growth inhibition (GI) [13]: Active
growth inhibition (GI) [14]: Active
growth inhibition (GI) [15]: inactive

logP [16]: -0.82
Compound: NCCNCCNCCN [TRIENTINE]

Compound: CC(C)(C)c1ccc(CCCC(CCCc2ccc(C(C)(C)C)cc2)NCCCNCCCNCCCN)cc1.Cl
growth inhibition (GI) [2]: inactive
MIC [3]: 80 µg/mL
MIC [4]: 100 µg/mL
MIC [5]: 30 µg/mL
MIC [6]: 20 µg/mL
MIC [7]: 10 µg/mL
MIC [8]: 15 µg/mL
MIC [9]: > 200 µg/mL
MIC [10]: > 200 µg/mL
MIC [11]: 30 µg/mL
MIC [12]: 20 µg/mL
growth inhibition (GI) [13]: Active
growth inhibition (GI) [14]: Active
growth inhibition (GI) [17]: Active

Compound: CC(C)c1ccc(CCCC(CCCc2ccc(C(C)C)cc2)NCCCNCCCN)cc1.Cl
growth inhibition (GI) [2]: inactive
MIC [3]: 15 µg/mL
MIC [4]: 40 µg/mL
MIC [5]: 20 µg/mL
MIC [6]: 20 µg/mL
MIC [7]: 6 µg/mL
MIC [8]: 10 µg/mL
MIC [9]: 40 µg/mL
MIC [10]: 20 µg/mL
MIC [11]: 10 µg/mL
MIC [12]: 10 µg/mL
growth inhibition (GI) [13]: Active
growth inhibition (GI) [14]: Active
growth inhibition (GI) [15]: inactive

Compound: Cl.NCCCNCCCNC(CCCC1CC=CCC1)CCCC1CC=CCC1 (stereo not drawn)
growth inhibition (GI) [2]: inactive
MIC [3]: 20 µg/mL
MIC [4]: 15 µg/mL
MIC [5]: 6 µg/mL
MIC [6]: 10 µg/mL
MIC [7]: 4 µg/mL
MIC [8]: 4 µg/mL
MIC [9]: 10 µg/mL
MIC [10]: 6 µg/mL
MIC [11]: 4 µg/mL
MIC [12]: 2 µg/mL
growth inhibition (GI) [13]: Active
growth inhibition (GI) [14]: Active
growth inhibition (GI) [15]: inactive

Compound: CC1(C)C2CCC(C2)C1CCC(CCC1C2CCC(C2)C1(C)C)NCCCN1CCN(CCCN)CC1.Cl (stereo not drawn)
growth inhibition (GI) [2]: inactive
MIC [3]: 200 µg/mL
MIC [4]: 200 µg/mL
MIC [5]: 6 µg/mL
MIC [6]: 20 µg/mL
MIC [7]: 8 µg/mL
MIC [8]: 6 µg/mL
MIC [9]: 20 µg/mL
MIC [10]: 4 µg/mL
MIC [11]: 8 µg/mL
MIC [12]: 4 µg/mL
growth inhibition (GI) [13]: Active
growth inhibition (GI) [14]: Active
growth inhibition (GI) [15]: inactive

Compound: CC(C)c1ccc(CCCC(CCCc2ccc(C(C)C)cc2)NCCNCCNCCN)cc1.Cl
growth inhibition (GI) [2]: inactive
MIC [3]: 8 µg/mL
MIC [4]: 80 µg/mL
MIC [5]: 6 µg/mL
MIC [6]: 20 µg/mL
MIC [7]: 4 µg/mL
MIC [8]: 10 µg/mL
MIC [9]: 15 µg/mL
MIC [10]: 60 µg/mL
MIC [11]: 30 µg/mL
MIC [12]: 30 µg/mL
growth inhibition (GI) [13]: Active
growth inhibition (GI) [14]: Active
growth inhibition (GI) [15]: inactive

Compound: Cc1ccc(C(C)(C)C)cc1CCCC(CCCc1cc(C(C)(C)C)ccc1C)NCCNCCNCCN.Cl
growth inhibition (GI) [2]: inactive
MIC [3]: 50 µg/mL
MIC [4]: 80 µg/mL
MIC [5]: 15 µg/mL
MIC [6]: 60 µg/mL
MIC [7]: 4 µg/mL
MIC [8]: 10 µg/mL
MIC [9]: 60 µg/mL
MIC [10]: 10 µg/mL
MIC [11]: 10 µg/mL
MIC [12]: 15 µg/mL
growth inhibition (GI) [13]: Active
growth inhibition (GI) [14]: Active
growth inhibition (GI) [15]: inactive

Compound: Cl.NCCCNCCCNC(CCCC1CCCCC1)CCCC1CCCCC1
growth inhibition (GI) [2]: inactive
MIC [3]: 8 µg/mL
MIC [4]: 8 µg/mL
MIC [5]: 4 µg/mL
MIC [6]: 8 µg/mL
MIC [7]: 4 µg/mL
MIC [8]: 4 µg/mL
MIC [9]: 8 µg/mL
MIC [10]: 4 µg/mL
MIC [11]: 4 µg/mL
MIC [12]: 4 µg/mL
growth inhibition (GI) [13]: Active
growth inhibition (GI) [14]: Active
growth inhibition (GI) [15]: inactive
